Among the data in ChEMBL document CHEMBL1154759, “Benzo[e]isoindole-1,3-diones as potential inhibitors of glycogen synthase kinase-3 (GSK-3). Synthesis, kinase inhibitory activity, zebrafish phenotype, and modeling of binding mode” (J Med Chem, 2010) are Activity, IC50 and Ki values, retold here.

The source made the active and inactive calls. No cut-off for these calls is given here.

Data set [1] deals with T1, Glycogen synthase kinase-3 beta (Homo sapiens, UniProt P49841). The data set can be described thus: Inhibition of human recombinant GSK3-beta at 1 uM by ELISA. The method, boiled down: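 Recombinant human GSK3β (500 ng) with human tau-441 (1 μg) as substrate, in a 20 μL reaction with 10× kinase buffer stock (200 mM Tris-HCl pH 7.4, 100 mM MgCl2, 5 mM DTT) and ATP added from a 100 μM stock. Incubated 30 °C for 45 min. Phospho-tau pS396 measured by immunoassay at A450. Controls were DMSO and no-ATP.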
On the technique in general: An ELISA detects its analyte on a solid surface through an enzyme-linked reagent.
Target sequence in this assay (P49841 whole entry, looked up): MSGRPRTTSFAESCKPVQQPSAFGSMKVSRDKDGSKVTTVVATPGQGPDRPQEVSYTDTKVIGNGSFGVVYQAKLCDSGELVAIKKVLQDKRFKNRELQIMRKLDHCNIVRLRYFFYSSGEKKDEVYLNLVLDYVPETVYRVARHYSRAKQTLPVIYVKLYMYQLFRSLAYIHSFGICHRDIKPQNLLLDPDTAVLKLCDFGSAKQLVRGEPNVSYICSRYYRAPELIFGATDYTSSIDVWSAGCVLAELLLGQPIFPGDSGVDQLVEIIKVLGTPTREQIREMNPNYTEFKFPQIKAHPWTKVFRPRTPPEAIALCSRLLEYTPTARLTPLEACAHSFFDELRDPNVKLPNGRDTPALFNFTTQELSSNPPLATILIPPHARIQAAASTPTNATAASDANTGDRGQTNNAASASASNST

For data set [2], the target named is Cyclin-dependent kinase 2/cyclin A (Homo sapiens, UniProt P24941). The data set can be described thus: Inhibition of human CDK2/Cyclin A by ELISA. In kind it is protein-complex assay.
Data set [3] has as its target Cyclin-dependent kinase 4/cyclin D1 (Homo sapiens, UniProt P11802). The data set can be described thus: Inhibition of human CDK4/cyclin D1 by ELISA. The class given is protein-complex assay.
The nature of data set [4]: Toxicity in Zebrafish embryos assessed as induction of eyeless phenotype during gastrulation at 25 uM after 3 days. In kind it is tissue-based, Danio rerio, Embryo. To be noted: in vivo, 72 h. The method, boiled down:
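FLK-1:EGFP transgenic zebrafish embryos, six per well in 200 μL Holtfreter's buffer. Compound added at dome stage and embryos kept in compound solution up to 7 days. Heads examined at 1 and 3 dpf for eye phenotype. LiCl comparison: 0.3 M for 10 min, then buffer.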

For data set [5], the target named is T1, Glycogen synthase kinase-3 beta. As to the kind of experiment: Inhibition of human recombinant GSK3-beta. The method, boiled down:
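10× kinase buffer stock was 200 mM Tris-HCl pH 7.4, 100 mM MgCl2, 5 mM DTT; ATP added from a 100 μM stock. Incubated 30 °C for 45 min. Tau pS396 read by immunoassay at A450. DMSO and no-ATP controls were run. IC50 taken from activity curves.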
Target sequence in this assay (P49841 whole entry): as the sequence (P49841 whole entry, looked up) above

Data set [6] shares this target. As to the kind of experiment: Inhibition of human recombinant GSK3-beta at 1 uM by ATP competitive assay. The method, boiled down:
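Recombinant human GSK3β (60 ng) with tau-441 (400 ng) in 10× buffer stock (200 mM Tris-HCl pH 7.4, 100 mM MgCl2, 5 mM DTT). Inhibitor at 1 μM final, ATP varied, 20 μL, 30 °C for 45 min. Tau pS396 measured by immunoassay at A450. Activity (% of control) versus [ATP] fitted to a simple competitive-inhibition equation to give apparent Ki.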
Target sequence in this assay (P49841 whole entry): as the sequence (P49841 whole entry, looked up) above

Chain of Cyclin-dependent kinase 4/cyclin D1 (P11802 whole entry): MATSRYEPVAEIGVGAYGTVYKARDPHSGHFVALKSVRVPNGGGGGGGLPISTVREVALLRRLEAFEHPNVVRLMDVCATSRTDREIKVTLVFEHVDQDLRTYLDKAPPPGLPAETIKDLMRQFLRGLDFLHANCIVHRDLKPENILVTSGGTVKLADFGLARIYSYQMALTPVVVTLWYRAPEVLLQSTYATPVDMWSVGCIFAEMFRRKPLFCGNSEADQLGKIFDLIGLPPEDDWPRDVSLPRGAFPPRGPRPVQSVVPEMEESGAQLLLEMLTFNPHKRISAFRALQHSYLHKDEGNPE
Chain of Cyclin-dependent kinase 4/cyclin D1 (P24385 whole entry, further chain): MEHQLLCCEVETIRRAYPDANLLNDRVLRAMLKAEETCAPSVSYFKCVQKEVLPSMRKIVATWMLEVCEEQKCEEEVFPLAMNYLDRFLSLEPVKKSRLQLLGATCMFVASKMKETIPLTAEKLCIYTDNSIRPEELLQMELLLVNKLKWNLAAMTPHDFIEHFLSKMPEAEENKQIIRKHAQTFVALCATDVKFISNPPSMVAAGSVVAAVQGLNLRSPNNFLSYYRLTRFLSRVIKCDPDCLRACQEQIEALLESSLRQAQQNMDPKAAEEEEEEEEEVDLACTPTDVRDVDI

For the compound `COC(=O)c1ccc2c3c(c(CCO)cc2c1)C(=O)NC3=O`, the outcome in data set [1] was Active.

For `CCc1cc2ccc(C(=O)OC)cc2c2c1C(=O)NC2=O`, the result in data set [1] was Active.

Turning to `COC(=O)c1ccc2c3c(c(CC(C)C)cc2c1)C(=O)NC3=O`, in data set [1], the outcome was Active.

Regarding `CCc1cc2c(C(=O)OC)cccc2c2c1C(=O)NC2=O`, in data set [1], the outcome was Active.

Take `COC(=O)c1ccc2c3c(c(CC(C)OCc4ccccc4)cc2c1)C(=O)NC3=O` (stereo not drawn): the outcome in data set [1] was Active.

Take `COC(=O)c1ccc2cc(C(C)C)c3c(c2c1)C(=O)NC3=O`: the outcome in data set [1] was Active.

As usually defined, the IC50 is the midpoint of a concentration-inhibition curve. As to `Cn1cc(C2=C(c3ccc(Cl)cc3Cl)C(=O)NC2=O)c2ccccc21` [SB-216763], the result in data set [1] was Active. Besides, the IC50 in data set [2] was found to be 269 nM; in data set [3], 32000 nM. For the same compound, the Activity result in data set [4] is “Not Active”.

As for `COC(=O)c1ccc2c3c(c(CCOCc4ccccc4)cc2c1)C(=O)NC3=O`, the result in data set [1] was Active.

For the compound `COC(=O)c1ccc2c3c(c(C)c(C)c2c1)C(=O)NC3=O`, in data set [1], the outcome was Active.

The Ki is the dissociation constant of the complex between target and ligand, obtained from inhibition or displacement. As for `COc1cc2c(C)cc3c(c2cc1OC)C(=O)NC3=O`, the result in data set [1] was Active. Also, the IC50 in data set [5] worked out at 270 nM; in data set [2], 787 nM; in data set [3], 16000 nM. In addition, in data set [6], the Ki was 259 nM. Also, in data set [4], the outcome was Active.

For the compound `COC(=O)c1ccc2c3c(c(C(C)C)cc2c1)C(=O)NC3=O`, in data set [1], the outcome was Active.

For `COC(=O)c1cccc2c3c(c(CC(C)C)cc12)C(=O)NC3=O`, in data set [1], the outcome was Active. Also, the results for the IC50 in data set [5] and in data set [3] were 486 nM and 6000 nM, respectively.

For the compound `COc1ccc2cc(C)c3c(c2c1)C(=O)NC3=O`, the outcome in data set [1] was Active.

With `COC(=O)c1cccc2c3c(c(C)cc12)C(=O)NC3=O`, in data set [1], the outcome was Active.

With `COC(=O)c1cccc2c3c(c(C(C)C)cc12)C(=O)NC3=O`, the result in data set [1] was Active.

With `CCCc1cc2c(C(=O)OC)cccc2c2c1C(=O)NC2=O`, the result in data set [1] was Active.

Regarding `CCc1cc2c(c3cc(OC)c(OC)cc13)C(=O)NC2=O`, the result in data set [1] was Active. In addition, the IC50 is 92 nM in data set [5] and 19000 nM in data set [3]. In addition, the Activity entry in data set [4] was “Not Active”.

For the compound `COC(=O)c1ccc2cc(CC(C)C)c3c(c2c1)C(=O)NC3=O`, the outcome in data set [1] was Active.

Regarding `COC(=O)c1ccc2c3c(c(CC(C)O)cc2c1)C(=O)NC3=O` (stereo not drawn), the result in data set [1] was Active.

As for `CCc1c(C)c2c(c3cc(C(=O)OC)ccc13)C(=O)NC2=O`, the outcome in data set [1] was Active.

For the compound `COC(=O)c1ccc2cc(C)c3c(c2c1)C(=O)NC3=O`, the outcome in data set [1] was Active.

For `COC(=O)c1cccc2c3c(c(C)c(C)c12)C(=O)NC3=O`, in data set [1], the result was Active.

`CCc1cc2cc(C(=O)OC)ccc2c2c1C(=O)NC2=O`: the outcome in data set [1] was Active.

For the compound `Cc1cc2ccccc2c2c1C(=O)NC2=O`, the outcome in data set [1] was Active.

Take `Cc1cc2ccc(Cl)cc2c2c1C(=O)NC2=O`: in data set [1], the result was Active.
